Assay results published in ChEMBL document CHEMBL2390828, “Synthesis and biological characterization of spiro[2H-(1,3)-benzoxazine-2,4'-piperidine] based histone deacetylase inhibitors” (Eur J Med Chem, 2013).
Activity calls are given as the source filed them. The calls are words filed in the database; no cut-off is given here.

Columns and labels:
[1] = Solubility of the compound at pH 7.4; type: physicochemical; settings: buffer
[2] = biological target: Voltage-gated inwardly rectifying potassium channel KCNH2 (Homo sapiens, UniProt Q12809); experiment: Inhibition of human ERG channel
Voltage-gated inwardly rectifying potassium channel KCNH2, sequence (Q12809 whole entry): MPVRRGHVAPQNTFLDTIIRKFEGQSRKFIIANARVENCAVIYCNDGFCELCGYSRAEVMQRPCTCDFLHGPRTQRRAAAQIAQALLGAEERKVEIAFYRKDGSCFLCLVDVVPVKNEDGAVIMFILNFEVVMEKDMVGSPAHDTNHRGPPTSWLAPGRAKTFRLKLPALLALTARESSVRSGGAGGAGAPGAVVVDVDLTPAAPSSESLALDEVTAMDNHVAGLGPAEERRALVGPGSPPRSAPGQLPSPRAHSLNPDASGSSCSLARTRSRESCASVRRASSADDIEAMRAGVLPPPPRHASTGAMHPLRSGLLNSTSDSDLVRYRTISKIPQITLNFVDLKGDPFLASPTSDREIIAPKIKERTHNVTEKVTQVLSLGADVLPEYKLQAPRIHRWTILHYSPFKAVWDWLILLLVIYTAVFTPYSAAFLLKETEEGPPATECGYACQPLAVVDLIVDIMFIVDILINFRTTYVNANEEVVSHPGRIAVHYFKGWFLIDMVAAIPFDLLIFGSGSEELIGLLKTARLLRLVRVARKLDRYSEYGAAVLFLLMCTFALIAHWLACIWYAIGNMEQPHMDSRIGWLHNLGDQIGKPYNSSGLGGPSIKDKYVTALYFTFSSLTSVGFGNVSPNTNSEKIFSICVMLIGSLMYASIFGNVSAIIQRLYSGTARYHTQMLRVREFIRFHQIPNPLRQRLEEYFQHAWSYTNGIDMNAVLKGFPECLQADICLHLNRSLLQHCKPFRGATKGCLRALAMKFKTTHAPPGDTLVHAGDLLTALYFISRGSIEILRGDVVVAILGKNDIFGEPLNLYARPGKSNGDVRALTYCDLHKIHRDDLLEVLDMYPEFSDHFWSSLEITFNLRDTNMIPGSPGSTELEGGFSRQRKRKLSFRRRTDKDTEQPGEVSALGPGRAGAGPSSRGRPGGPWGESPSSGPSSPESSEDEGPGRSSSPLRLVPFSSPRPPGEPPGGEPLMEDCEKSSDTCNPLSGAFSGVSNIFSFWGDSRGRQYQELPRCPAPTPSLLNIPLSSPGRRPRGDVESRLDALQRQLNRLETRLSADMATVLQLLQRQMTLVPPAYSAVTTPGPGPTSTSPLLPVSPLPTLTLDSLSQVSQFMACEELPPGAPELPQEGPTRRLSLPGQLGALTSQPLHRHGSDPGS

[3] = Volume of distribution at steady state in CD1 mouse at 5 mg/kg, iv and 15 mg/kg, po; type: ADME, organism-based; settings: in vivo, read-out: Vdss
Summary of the method: (§1)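 CD-1 mice got single doses of 5 mg/kg iv or 15 mg/kg orally. The iv vehicle was water with 3% DMSO and 9.7% encapsin. The oral vehicle was water with 5% DMSO and 9.5% encapsin. Plasma PK parameters were calculated, including AUC0–∞, clearance, half-life, Vss, cmax and oral bioavailability.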

[4] = Tmax in CD1 mouse at 5 mg/kg, iv and 15 mg/kg, po; type: ADME, organism-based; settings: in vivo; summary of the method: as §1
[5] = Terminal half life in CD1 mouse at 5 mg/kg, iv and 15 mg/kg, po; type: ADME, organism-based; settings: in vivo, read-out: beta t1/2 (converted); summary of the method: as §1
HCT-116 [6] = experiment: Cytotoxicity against human HCT116 cells; type: functional, cell-based
[7] = Metabolic stability in human liver microsomes after 30 mins by LC-MS/MS analysis; type: ADME, Microsome; settings: read-out: Stability
Summary of the method: (§2)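 Compounds were incubated with mouse or human liver microsomal preparation for 30 min at 37 °C. The reaction was stopped with CH3CN. Unmetabolized compound was quantified by LC-MS/MS in MRM mode and reported as percent remaining. Replicates n ≥ 2, mean values given.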

Histone deacetylase = experiment: Inhibition of HDAC in human Hela cell nuclear extract after 15 mins; type: protein assay
A549 = experiment: Cytotoxicity against human A549 cells; type: functional, cell-based
[8] = Cmax in CD1 mouse at 15 mg/kg, po; settings: CD1, mouse, in vivo
[9] = AUC (0 to infinity) in CD1 mouse at 15 mg/kg, po; type: ADME, organism-based; set-up: time infinity, dose 15 mg/kg, route oral; settings: plasma; summary of the method: as §1
[10] = Oral bioavailability in CD1 mouse at 15 mg/kg; settings: in vivo
[11] = Cmax in CD1 mouse at 5 mg/kg, iv; type: ADME, organism-based; set-up: dose 5 mg/kg, route intravenous; settings: in vivo; summary of the method: as §1
[12] = Clearance in CD1 mouse at 5 mg/kg, iv and 15 mg/kg, po; type: ADME, organism-based; settings: in vivo; summary of the method: as §1
[13] = AUC (0 to infinity) in CD1 mouse at 5 mg/kg, iv; type: ADME, organism-based; set-up: time infinity, dose 5 mg/kg, route intravenous; settings: plasma; summary of the method: as §1
K562 = experiment: Cytotoxicity against human K562 cells; type: functional, cell-based
[14] = Metabolic stability in mouse liver microsomes after 30 mins by LC-MS/MS analysis; type: ADME, Microsome; settings: read-out: Stability; summary of the method: as §2
Mus musculus [15] = experiment: Toxicity in CD1 mouse xenografted with human HCT116 cells assessed as body weight change at 75 to 150 mg/kg, po qd administered 5 days a week for 2 weeks; type: organism-based, HCT-116; set-up: dose 75-150 mg/kg, route oral; settings: in vivo
Summary of the method: (§3)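 Female CD-1 nude mice received 5 × 10⁶ HCT116 cells subcutaneously in the flank. Once tumours reached 100 mm³, dosing was 75 or 150 mg/kg orally, once daily, 5 days/week for 2 weeks. Tumour volume and body weight were followed. Tumour/control (T/C) ratio was calculated against vehicle controls.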

Mus musculus [16] = experiment: Inhibition of HDAC in human HCT116 cells […] in CD1 mouse at 75 to 150 mg/kg, po administered 5 days a week for 2 weeks by immunohistochemistry relative to control; type: functional, organism-based; settings: HCT-116
Summary of the method: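 Tumours came from HCT116 xenograft-bearing CD-1 nude mice dosed orally at 75 or 150 mg/kg once daily, 5 days/week for 2 weeks. Sections were taken at the end of treatment from vehicle and treated mice. Histone acetylation was stained by immunohistochemistry (anti-acetyl H4 clone T25, 1:13,000) and scored by positive cells and signal intensity.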

HCT-116 [17] = experiment: Antitumor activity against human HCT116 cells […] in CD1 mouse at 75 mg/kg, po administered 5 days a week for 2 weeks relative to control; type: functional; summary of the method: as §3
[18] = biological target: T1, Protein deacetylase HDAC6 (Homo sapiens, UniProt Q9UBN7); experiment: Inhibition of HDAC6 (unknown origin)
T1 sequence (Q9UBN7 whole entry): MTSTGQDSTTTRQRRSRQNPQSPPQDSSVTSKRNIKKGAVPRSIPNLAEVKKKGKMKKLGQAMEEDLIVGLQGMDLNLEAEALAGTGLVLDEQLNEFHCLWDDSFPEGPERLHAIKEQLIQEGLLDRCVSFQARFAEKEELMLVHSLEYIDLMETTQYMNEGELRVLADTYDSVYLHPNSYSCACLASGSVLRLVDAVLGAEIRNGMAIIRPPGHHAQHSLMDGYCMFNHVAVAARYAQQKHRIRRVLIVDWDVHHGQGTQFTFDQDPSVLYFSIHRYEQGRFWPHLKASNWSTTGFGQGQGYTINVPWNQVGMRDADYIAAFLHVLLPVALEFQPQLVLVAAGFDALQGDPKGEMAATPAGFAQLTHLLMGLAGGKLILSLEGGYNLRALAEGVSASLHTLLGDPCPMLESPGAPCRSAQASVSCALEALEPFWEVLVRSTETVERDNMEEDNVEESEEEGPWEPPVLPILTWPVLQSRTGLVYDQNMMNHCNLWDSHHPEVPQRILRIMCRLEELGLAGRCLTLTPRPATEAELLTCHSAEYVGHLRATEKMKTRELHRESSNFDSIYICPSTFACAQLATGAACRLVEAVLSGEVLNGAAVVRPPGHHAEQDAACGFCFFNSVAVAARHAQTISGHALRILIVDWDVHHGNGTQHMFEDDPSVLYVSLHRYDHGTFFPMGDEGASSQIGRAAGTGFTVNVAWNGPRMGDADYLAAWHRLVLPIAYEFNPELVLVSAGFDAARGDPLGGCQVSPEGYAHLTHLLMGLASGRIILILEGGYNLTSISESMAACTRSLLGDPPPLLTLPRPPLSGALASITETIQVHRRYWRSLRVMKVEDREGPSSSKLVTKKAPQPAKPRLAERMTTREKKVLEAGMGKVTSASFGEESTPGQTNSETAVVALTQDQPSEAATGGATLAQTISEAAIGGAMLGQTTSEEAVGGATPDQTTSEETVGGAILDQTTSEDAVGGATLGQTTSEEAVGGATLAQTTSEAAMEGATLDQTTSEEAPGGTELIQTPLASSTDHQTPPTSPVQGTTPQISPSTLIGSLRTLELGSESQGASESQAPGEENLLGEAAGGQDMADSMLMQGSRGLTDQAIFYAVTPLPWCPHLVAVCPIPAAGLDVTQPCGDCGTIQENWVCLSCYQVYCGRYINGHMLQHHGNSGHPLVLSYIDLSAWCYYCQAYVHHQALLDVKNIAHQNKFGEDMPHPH

Histone deacetylase 3 = Histone deacetylase 3 (Homo sapiens, UniProt O15379); experiment: Inhibition of HDAC3 (unknown origin)
Histone deacetylase 3, sequence (O15379 whole entry): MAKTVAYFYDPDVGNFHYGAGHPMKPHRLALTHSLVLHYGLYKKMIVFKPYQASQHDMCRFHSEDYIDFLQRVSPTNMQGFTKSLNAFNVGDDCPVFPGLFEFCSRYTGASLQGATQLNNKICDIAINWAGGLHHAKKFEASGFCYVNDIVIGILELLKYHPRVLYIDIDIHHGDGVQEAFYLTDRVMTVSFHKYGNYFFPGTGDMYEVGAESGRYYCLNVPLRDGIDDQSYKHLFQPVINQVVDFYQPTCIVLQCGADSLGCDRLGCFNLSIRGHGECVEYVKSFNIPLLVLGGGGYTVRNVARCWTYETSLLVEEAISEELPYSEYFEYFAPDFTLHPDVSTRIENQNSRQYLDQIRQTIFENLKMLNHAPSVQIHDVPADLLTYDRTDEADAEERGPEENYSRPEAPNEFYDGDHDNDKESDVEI

HCT-116 [19] = experiment: Cell cycle arrest in human HCT116 cells assessed as accumulation at G2/M phase at higher dose after 24 hrs by propidium iodide staining-based FACS analysis; type: functional
Summary of the method: (§4)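 HCT116 colon carcinoma cells were exposed to several concentrations for 24 h. Cell-cycle profiles were read by flow cytometry, with G0/G1, G2/M and sub-G1 fractions scored.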

HCT-116 [20] = experiment: Cell cycle arrest in human HCT116 cells assessed as accumulation at G0/G1 phase at lower dose after 24 hrs by propidium iodide staining-based FACS analysis; type: functional; summary of the method: as §4
HCT-116 [21] = experiment: Antitumor activity against human HCT116 cells […] in po dosed CD1 mouse administered 5 days a week for 2 weeks relative to control; type: functional, organism-based; summary of the method: as §3
HCT-116 [22] = experiment: Induction of apoptosis in human HCT116 cells assessed as increase in sub-G1 population after 24 hrs by propidium iodide staining-based FACS analysis; type: functional, cell-based; summary of the method: as §4
HCT-116 [23] = experiment: Antitumor activity against human HCT116 cells […] in CD1 mouse at 150 mg/kg, po administered 5 days a week for 2 weeks relative to control; type: functional; summary of the method: as §3
[24] = Permeability from apical to basolateral side across human Caco2 cells after 2 hrs by LC-MS analysis; type: ADME, cell-based; settings: Caco-2, read-out: permeability
[25] = biological target: Histone deacetylase (Homo sapiens) (UniProt Q13547+O15379+Q9UBN7+Q92769+Q9UQL6+Q8WUI4+Q9BY41+Q96DB2+P56524+Q9UKV0+Q969S8); experiment: Inhibition of HDAC in human K562 cells assessed as increase in histone acetylation level after 2 to 8 hrs by flow cytometry; type: cell-based
Summary of the method: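 K562 cells were treated at 0.1, 0.5, 1 and 3 µM. Histone acetylation was measured by flow cytometry and reported as the ratio of acetylation level in treated over control cells.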

Histone deacetylase 2 = Histone deacetylase 2 (Homo sapiens, UniProt Q92769); experiment: Inhibition of HDAC2 (unknown origin)
Histone deacetylase 2, sequence (Q92769 whole entry): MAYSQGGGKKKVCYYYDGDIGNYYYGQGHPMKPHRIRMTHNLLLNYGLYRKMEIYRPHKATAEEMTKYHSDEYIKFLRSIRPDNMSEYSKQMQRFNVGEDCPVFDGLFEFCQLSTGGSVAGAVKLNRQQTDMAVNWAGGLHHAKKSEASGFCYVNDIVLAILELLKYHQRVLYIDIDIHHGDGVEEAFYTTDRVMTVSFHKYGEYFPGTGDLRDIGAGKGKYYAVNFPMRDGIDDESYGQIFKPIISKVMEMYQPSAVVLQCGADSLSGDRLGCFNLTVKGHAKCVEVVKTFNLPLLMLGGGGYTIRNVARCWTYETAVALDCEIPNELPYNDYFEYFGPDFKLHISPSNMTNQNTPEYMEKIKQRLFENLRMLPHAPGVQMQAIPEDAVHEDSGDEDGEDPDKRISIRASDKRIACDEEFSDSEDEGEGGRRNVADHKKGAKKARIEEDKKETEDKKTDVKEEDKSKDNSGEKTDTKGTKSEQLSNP

For `O=C(/C=C/c1ccc2c(c1)C(=O)NC1(CCN(Cc3ccc(F)cc3)CC1)O2)NO`, the solubility [1] was > 200 µM, the “inhibition (INH)” value [2] was 70% and the Vd [3] was 3.1 L/kg. For the same compound, the Tmax [4] was 0.0833 h, the half-life [5] was 6.9 h and the IC50 (HCT-116 [6]) was 498 nM. It also gave a remaining at 0.5 h [7] of 71%, an IC50 (Histone deacetylase) of 103 nM and an IC50 (A549) of 1670 nM. For the same compound, the Cmax [8] was 5.05 µM, the AUC(0-inf) [9] was 1980 ng·h/mL and the bioavailability [10] was 35%. It also gave a Cmax [11] of 13 µM, a clearance [12] of 44.3 mL/min/kg and an AUC(0-inf) [13] of 1880 ng·h/mL. It also gave an IC50 (K562) of 961 nM and a remaining at 0.5 h [14] of 98%.
`O=C(/C=C/c1ccc2c(c1)C(=O)N(Cc1ccccc1)C1(CCN(Cc3ccccc3)CC1)O2)NO` showed an IC50 (HCT-116 [6]) of 1870 nM, an IC50 (Histone deacetylase) of 540 nM and an IC50 (A549) of 2620 nM. For the same compound, the IC50 (K562) was 1720 nM.
`O=C(/C=C/c1ccc2c(c1)C(=O)N(Cc1ccccc1)C1(CCN(CCc3ccccc3)CC1)O2)NO` gave an IC50 (HCT-116 [6]) of 1670 nM, an IC50 (Histone deacetylase) of 645 nM and an IC50 (A549) of 1510 nM. The IC50 (K562) was 1250 nM.
Compound `O=C(/C=C/c1ccc2c(c1)C(=O)NC1(CCN(CCc3ccccc3)CC1)O2)NO` has an IC50 (HCT-116 [6]) of 469 nM, a remaining at 0.5 h [7] of 68% and an IC50 (Histone deacetylase) of 91 nM. It also gave an IC50 (A549) of 1420 nM, an IC50 (K562) of 494 nM and a remaining at 0.5 h [14] of 46%.
`CN1C(=O)c2cc(/C=C/C(=O)NO)ccc2OC12CCN(Cc1ccc(F)cc1)CC2` gave an IC50 (HCT-116 [6]) of 848 nM, a remaining at 0.5 h [7] of 60% and an IC50 (Histone deacetylase) of 137 nM. It also gave an IC50 (A549) of 2100 nM, an IC50 (K562) of 734 nM and a remaining at 0.5 h [14] of 39%.
With `O=C(/C=C/c1ccc2c(c1)C(=O)N(Cc1ccccc1)C1(CCNCC1)O2)NO` the IC50 (HCT-116 [6]) was 857 nM, the IC50 (Histone deacetylase) was 59 nM and the IC50 (A549) was 3190 nM. The IC50 (K562) was 1520 nM.
With `O=C(/C=C/c1ccc2c(c1)C(=O)NC1(CCN(Cc3ccccc3)CC1)O2)NO` the Activity (Mus musculus [15]) was “Non-toxic”, the solubility [1] was > 200 µM and the “inhibition (INH)” value [2] was 54%. The Vd [3] was 8.5 L/kg, the Tmax [4] was 0.25 h and the half-life [5] was 13.4 h. The IC50 (HCT-116 [6]) was 515 nM, the inhibition (Mus musculus [16]) was “Active” and the T/C (HCT-116 [17]) was 0.59. The remaining at 0.5 h [7] was 77%, the IC50 (Histone deacetylase) was 83 nM and the IC50 (A549) was 1410 nM. The IC50 [18] was 110 nM, the IC50 (Histone deacetylase 3) was 87 nM and the Cmax [8] was 2.71 µM. The AUC(0-inf) [9] was 1960 ng·h/mL, the bioavailability [10] was 42.8% and the Cmax [11] was 13.5 µM. For the same compound, the Activity (HCT-116 [19]) was “Active”, the Activity (HCT-116 [20]) was “Active” and the clearance [12] was 54.5 mL/min/kg. The Activity (HCT-116 [21]) was “Dose-dependent effect”, the Activity (HCT-116 [22]) was “Dose-dependent effect” and the T/C (HCT-116 [23]) was 0.33. It also gave an AUC(0-inf) [13] of 1530 ng·h/mL, a Papp A→B at 2 h [24] of 0.4 ×10⁻⁶ cm/s and an IC50 (K562) of 582 nM. For the same compound, the remaining at 0.5 h [14] was 75%, the inhibition [25] was “Dose-dependent effect” and the IC50 (Histone deacetylase 2) was 192 nM.
With `O=C(/C=C/c1ccc2c(c1)C(=O)N(Cc1ccccc1)C1(CCN(Cc3ccc(F)cc3)CC1)O2)NO` the IC50 (HCT-116 [6]) was 2030 nM, the IC50 (Histone deacetylase) was 667 nM and the IC50 (A549) was 3040 nM. The IC50 (K562) was 1570 nM.
In the case of `CN1CCC2(CC1)NC(=O)c1cc(/C=C/C(=O)NO)ccc1O2`, the IC50 (HCT-116 [6]) is reported as 886 nM, the IC50 (Histone deacetylase) is reported as 99 nM and the IC50 (A549) is reported as 2700 nM. For the same compound, the IC50 (K562) was 1490 nM.
